Data taken from ChEMBL document CHEMBL3259541, “Synthesis and biological evaluation of antimetastatic agents predicated upon dihydromotuporamine C and its carbocyclic derivatives” (J Med Chem, 2014).

Assays:
L3.6pl [1] = test: Effect on intracellular ceramide population in human L3.6PL cells assessed as sphingomyelin N22:0 level measured per mg of protein at 0.6 uM after 48 hrs incubation by mass spectrometry analysis (reference value: 0.30 +/- 0.10 nmol); format: functional
L3.6pl [2] = test: Effect on intracellular ceramide population in human L3.6PL cells assessed as sphingomyelin N16:0 level measured per mg of protein at 0.6 uM after 48 hrs incubation by mass spectrometry analysis (reference value: 3.21 +/- 0.90 nmol); format: functional
polyamine transporter = test: Selectivity ratio of IC50 for polyamine transporter deficient CHO-MG cells to IC50 for CHO cells by MTS assay; format: ADME, cell-based, Cricetulus griseus; details: chinese hamster, polyamine transporter deficient CHO-MG cells and CHO cells; read-out: Ratio IC50
In short: (§1)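 CHO and polyamine-transport-deficient CHO-MG* cells pretreated 24 h with 1 mM aminoguanidine, then exposed to compound for 48 h at 37 °C. Triplicate. IC50 taken as 50% growth inhibition. PTS selectivity expressed as the CHO-MG*/CHO IC50 ratio.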

L3.6pl [3] = test: Effect on intracellular ceramide population in human L3.6PL cells assessed as sphingomyelin N23:2 level measured per mg of protein at 0.6 uM after 48 hrs incubation by mass spectrometry analysis (reference value: 0.03 +/- 0.02 nmol); format: functional
L3.6pl [4] = test: Effect on intracellular ceramide population in human L3.6PL cells assessed as sphingomyelin N22:2 level measured per mg of protein at 0.6 uM after 48 hrs incubation by mass spectrometry analysis (reference value: 0.02 +/- 0.00 nmol); format: functional
L3.6pl [5] = test: Effect on intracellular ceramide population in human L3.6PL cells assessed as sphingomyelin N26:1 level measured per mg of protein at 0.6 uM after 48 hrs incubation by mass spectrometry analysis (reference value: 0.01 +/- 0.00 nmol); format: functional
L3.6pl [6] = test: Effect on intracellular ceramide population in human L3.6PL cells assessed as sphingomyelin N18:0 level measured per mg of protein at 0.6 uM after 48 hrs incubation by mass spectrometry analysis (reference value: 0.38 +/- 0.11 nmol); format: functional
L3.6pl [7] = test: Effect on intracellular ceramide population in human L3.6PL cells assessed as ceramide N16:0 to N22:1 ratio measured at 0.6 uM after 48 hrs incubation by mass spectrometry analysis (reference value: 5.8 no_unit)
L3.6pl [8] = test: Effect on intracellular ceramide population in human L3.6PL cells assessed as sphingomyelin N20:0 level measured per mg of protein at 0.6 uM after 48 hrs incubation by mass spectrometry analysis (reference value: 0.09 +/- 0.03 nmol); format: functional
L3.6pl [9] = test: Effect on intracellular ceramide population in human L3.6PL cells assessed as sphingomyelin N17:0 level measured per mg of protein at 0.6 uM after 48 hrs incubation by mass spectrometry analysis (reference value: 0.09 +/- 0.03 nmol); format: functional
L3.6pl [10] = test: Effect on intracellular ceramide population in human L3.6PL cells assessed as sphingomyelin N22:1 level measured as contribution to total ceramide population at 0.6 uM after 48 hrs incubation by mass spectrometry analysis (reference value: 6.5%); format: functional
L3.6pl [11] = test: Effect on intracellular ceramide population in human L3.6PL cells assessed as sphingomyelin N21:0 level measured per mg of protein at 0.6 uM after 48 hrs incubation by mass spectrometry analysis (reference value: 0.03 +/- 0.01 nmol); format: functional
L3.6pl [12] = test: Effect on intracellular ceramide population in human L3.6PL cells assessed as sphingomyelin N24:0 level measured per mg of protein at 0.6 uM after 48 hrs incubation by mass spectrometry analysis (reference value: 0.22 +/- 0.06 nmol); format: functional
L3.6pl [13] = test: Effect on intracellular ceramide population in human L3.6PL cells assessed as sphingomyelin N14:0 level measured per mg of protein at 0.6 uM after 48 hrs incubation by mass spectrometry analysis (reference value: 0.12 +/- 0.03 nmol); format: functional
L3.6pl [14] = test: Effect on intracellular ceramide population in human L3.6PL cells assessed as sphingomyelin N16:0 level measured as contribution to total ceramide population at 0.6 uM after 48 hrs incubation by mass spectrometry analysis (reference value: 37.3%); format: functional
L3.6pl [15] = test: Effect on intracellular ceramide population in human L3.6PL cells assessed as sphingomyelin N20:1 level measured per mg of protein at 0.6 uM after 48 hrs incubation by mass spectrometry analysis (reference value: 0.04 +/- 0.01 nmol); format: functional
L3.6pl [16] = test: Effect on intracellular ceramide population in human L3.6PL cells assessed as sphingomyelin N18:1 level measured per mg of protein at 0.6 uM after 48 hrs incubation by mass spectrometry analysis (reference value: 0.08 +/- 0.02 nmol); format: functional
L3.6pl [17] = test: Effect on intracellular ceramide population in human L3.6PL cells assessed as sphingomyelin N22:1 level measured per mg of protein at 0.6 uM after 48 hrs incubation by mass spectrometry analysis (reference value: 0.23 +/- 0.07 nmol); format: functional
CHO-MG = test: Cytotoxicity against polyamine transporter deficient CHO-MG cells assessed as cell growth after 48 hrs incubation by MTS assay in presence of 1 mM aminoguanidine; format: ADME, cell-based; details: Cricetulus griseus; in short: as §1
L3.6pl [18] = test: Effect on intracellular ceramide population in human L3.6PL cells assessed as sphingomyelin N23:0 level measured per mg of protein at 0.6 uM after 48 hrs incubation by mass spectrometry analysis (reference value: 0.08 +/- 0.04 nmol); format: functional
L3.6pl [19] = test: Effect on intracellular ceramide population in human L3.6PL cells assessed as sphingomyelin N23:1 level measured per mg of protein at 0.6 uM after 48 hrs incubation by mass spectrometry analysis (reference value: 0.13 +/- 0.05 nmol); format: functional
L3.6pl [20] = test: Effect on intracellular ceramide population in human L3.6PL cells assessed as sphingomyelin N16:1 level measured per mg of protein at 0.6 uM after 48 hrs incubation by mass spectrometry analysis (reference value: 0.24 +/- 0.04 nmol); format: functional
[21] = Cytotoxicity against human L3.6PL cells assessed as inhibition of cell growth after 48 hrs incubation by MTS assay in presence of 250 uM aminoguanidine treated 24 hrs prior compound addition; format: functional, cell-based; details: for IC50: Homo sapiens, L3.6pl
In short: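 L3.6pl cells pretreated 24 h with 250 μM aminoguanidine, then incubated with compound for 48 h at 37 °C. Triplicate. IC50 is the concentration giving 50% growth inhibition and IC5 the concentration giving 5% inhibition, both versus untreated control.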

CHO = test: Cytotoxicity against CHO cells assessed as cell growth after 48 hrs incubation by MTS assay in presence of 1 mM aminoguanidine; format: cell-based; details: Cricetulus griseus; in short: as §1
L3.6pl [22] = test: Effect on intracellular ceramide population in human L3.6PL cells assessed as sphingomyelin N20:0 level measured as contribution to total ceramide population at 0.6 uM after 48 hrs incubation by mass spectrometry analysis (reference value: 1.1%); format: functional
L3.6pl [23] = test: Effect on intracellular ceramide population in human L3.6PL cells assessed as sphingomyelin N25:1 level measured per mg of protein at 0.6 uM after 48 hrs incubation by mass spectrometry analysis (reference value: 0.02 +/- 0.02 nmol); format: functional

Work on `Cl.NCCCNCCCN1CCCCCCCCCCCCCC1` yielded an Activity (L3.6pl [1]) of 0.4 nmol, an Activity (L3.6pl [2]) of 4.01 nmol and a selectivity ratio (polyamine transporter) of 1. For the same compound, the Activity (L3.6pl [3]) was 0.02 nmol, the Activity (L3.6pl [4]) was 0.02 nmol and the Activity (L3.6pl [5]) was 0.01 nmol. The Activity (L3.6pl [6]) was 0.47 nmol, the Ratio (L3.6pl [7]) was 1.1 and the Activity (L3.6pl [8]) was 0.14 nmol. For the same compound, the Activity (L3.6pl [9]) was 0.14 nmol, the Activity (L3.6pl [10]) was 18.6% and the Activity (L3.6pl [11]) was 0.04 nmol. The Activity (L3.6pl [12]) was 0.21 nmol, the Activity (L3.6pl [13]) was 0.24 nmol and the Activity (L3.6pl [14]) was 20.3%. For the same compound, the Activity (L3.6pl [15]) was 0.04 nmol, the Activity (L3.6pl [16]) was 0.13 nmol and the Activity (L3.6pl [17]) was 0.26 nmol. For the same compound, the IC50 (CHO-MG) was 2.96 µM, the Activity (L3.6pl [18]) was 0.09 nmol and the Activity (L3.6pl [19]) was 0.15 nmol. The Activity (L3.6pl [20]) was 0.31 nmol, the IC5 [21] was 0.6 µM and the IC50 [21] was 0.99 µM. The IC50 (CHO) was 2.9 µM, the Activity (L3.6pl [22]) was 0.6% and the Activity (L3.6pl [23]) was 0.03 nmol.
`Cl.NCCCNCCCNCC1CCCCCCCCCCCCCC1` showed an Activity (L3.6pl [1]) of 0.46 nmol, an Activity (L3.6pl [2]) of 4.36 nmol and a selectivity ratio (polyamine transporter) of 1. The Activity (L3.6pl [3]) was 0.02 nmol, the Activity (L3.6pl [4]) was 0.03 nmol and the Activity (L3.6pl [5]) was 0.01 nmol. It also gave an Activity (L3.6pl [6]) of 0.54 nmol, a Ratio (L3.6pl [7]) of 8.4 and an Activity (L3.6pl [8]) of 0.15 nmol. It also gave an Activity (L3.6pl [9]) of 0.16 nmol, an Activity (L3.6pl [10]) of 4.6% and an Activity (L3.6pl [11]) of 0.04 nmol. The Activity (L3.6pl [12]) was 0.25 nmol, the Activity (L3.6pl [13]) was 0.2 nmol and the Activity (L3.6pl [14]) was 38.4%. It also gave an Activity (L3.6pl [15]) of 0.05 nmol, an Activity (L3.6pl [16]) of 0.14 nmol and an Activity (L3.6pl [17]) of 0.3 nmol. For the same compound, the IC50 (CHO-MG) was 87.3 µM, the Activity (L3.6pl [18]) was 0.1 nmol and the Activity (L3.6pl [19]) was 0.17 nmol. The Activity (L3.6pl [20]) was 0.34 nmol, the IC5 [21] was 80 µM and the IC50 [21] was 89.4 µM. For the same compound, the IC50 (CHO) was 82.9 µM, the Activity (L3.6pl [22]) was 1.5% and the Activity (L3.6pl [23]) was 0.03 nmol.
